Screens from PubChem BioAssay.
An excerpt weighted towards active compounds, which were near 1.6% of everything screened.
UHRF1 binding = human UHRF1 methylated DNA binding inhibitors | UHRF1 binding to methylated oligo, TR-FRET | inhibition, % at 4.4 µM | actives 0.75% (n = 370,000) | AID 687016; in the data active means inhibition above about 21%;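 further: UHRF1 SRA domain binding a hemimethylated CpG hairpin DNA probe; 0% = median of test compound wells and 100% = reference inhibitor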
Target sequence (Q96T88 whole entry, looked up, the tested form may be a part): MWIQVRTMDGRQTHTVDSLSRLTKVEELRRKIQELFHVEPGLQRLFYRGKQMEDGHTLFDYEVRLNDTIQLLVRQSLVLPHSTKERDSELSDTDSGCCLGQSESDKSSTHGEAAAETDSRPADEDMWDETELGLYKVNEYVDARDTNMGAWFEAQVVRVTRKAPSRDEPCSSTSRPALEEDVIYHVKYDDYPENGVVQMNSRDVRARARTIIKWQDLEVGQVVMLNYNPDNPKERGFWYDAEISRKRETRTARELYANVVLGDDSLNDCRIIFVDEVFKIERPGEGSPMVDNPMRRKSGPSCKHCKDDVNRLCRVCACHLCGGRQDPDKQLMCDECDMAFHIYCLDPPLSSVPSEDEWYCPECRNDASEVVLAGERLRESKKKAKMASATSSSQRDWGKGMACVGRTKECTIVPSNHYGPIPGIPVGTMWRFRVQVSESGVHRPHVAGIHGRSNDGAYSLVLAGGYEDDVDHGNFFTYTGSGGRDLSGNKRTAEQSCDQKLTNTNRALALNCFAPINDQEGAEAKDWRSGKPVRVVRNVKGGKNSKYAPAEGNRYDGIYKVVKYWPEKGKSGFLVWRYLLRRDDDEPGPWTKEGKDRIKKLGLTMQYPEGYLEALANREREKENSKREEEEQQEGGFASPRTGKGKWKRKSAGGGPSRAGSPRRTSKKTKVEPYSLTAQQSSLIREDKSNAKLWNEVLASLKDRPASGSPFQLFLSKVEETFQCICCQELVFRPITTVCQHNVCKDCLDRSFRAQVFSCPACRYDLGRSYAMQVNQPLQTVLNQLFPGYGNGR
LEDGF integ inh = blocks HIV-1 LEDGF/p75-dependent DNA integration | actives 0.64% (n = 370,000) | inhibition, % at 3.7 µM | TR-FRET IN-LEDGF/p75 DNA integration, Eu/Cy5;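 active means inhibition above the screen-wide mean plus 3 SD, cut at about 13% in these data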;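 further: signal is the Cy5 over europium emission ratio at 671 and 618 nm; 0% = plate median of compound wells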
MBD2 inh = blocks human MBD2 binding to methylated DNA. actives 0.31% (n = 370,000). AID 686964. TR-FRET, MBD2 binding to methylated oligonucleotide. inhibition, % at 4.4 µM; in the data active means inhibition above about 13%
TDP2 inh = blocks human TDP2 phosphodiesterase activity. recombinant TDP2, T5PNP hydrolysis, p-nitrophenol absorbance 415 nm. O95551. inhibition, % at 12.8 µM. actives 0.34% (n = 370,000);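 active means inhibition above the mean of all tested compounds plus 3 SD, set per campaign, cut at about 25% in these data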;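 further: 0% = DMSO with enzyme and 100% = buffer with substrate but no TDP2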
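test system = human TDP2 enzyme | input = TDP2 enzyme at 120 nM final | medium = 50 mM Tris-HCl pH 7.5 with Mg2+, KCl, DTT, BSA | also added = T5PNP substrate, 5 mM | times = 2 h at 37 °C | technique = epi absorbance | benchmarks = high control without enzyme, low control DMSO plus TDP2 | replication = each compound tested once, singlicate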
The depositor's hits bear a star.

SMILES	UHRF1 binding	LEDGF integ inh	MBD2 inh	TDP2 inh
Cc1ccc(C)c(NC(=O)COC(=O)CNC(=O)C2CCCCC2)c1	52*	-3	0	8
CC(C)(C)OC(=O)N1CCC[C@@H]1C(=O)N1CCC[C@@H]1C(=O)NCc1ccccc1	16	2	15*	11
CC1CCN(C(=O)c2ccc(NC(=O)c3ccccc3)cc2)CC1	2	1	3	-3
CCCCn1nnnc1C(CC)N1CCN(C/C=C/c2ccccc2)CC1 (stereo not given)	22*	3	10	1
CC(C)OCCCN(CC(O)c1ccccc1)CC(O)c1ccccc1 (stereo not given)	0	0	-3	2
CC1=NN(C(=O)COc2ccccc2)C(O)(c2cccnc2)C1 (stereo not given)	21*	3	0	-16
COc1cccc(C(=O)Oc2c(Br)cc(Br)cc2/C=N/NC(=O)c2cc(C)[nH]n2)c1	31*	-4	2	-10
O=C(NC(=S)NCCCN1CCOCC1)c1ccc(Br)cc1	-1	6	-4	-9
Cc1noc(C)c1COC(=O)CNC(=O)c1cccc(F)c1	-2	3	1	4
COc1cc(CNC2CCCCCCC2)c(Br)cc1OCCO	4	-2	4	7
CCc1ccc(CN2CCC(C(=O)Nc3ccc(Oc4ccccc4)nc3)CC2)o1	43*	2	-4	-2
Cc1ccc(/C=C/C(=O)NCC2COc3ccccc3O2)o1 (stereo not given)	-4	2	-3	1
C=CCSc1nnc(NC(=O)C2CC(=O)N(Cc3ccc(C)cc3)C2)s1 (stereo not given)	10	-8	5	-2
CCCCN(C(=O)c1cccc(-c2ccc(OC(C)=O)cc2)c1)c1c(N)n(CCC)c(=O)[nH]c1=O	73*	4	-2	0
CCOC(=O)C1CCN(CC(O)COCc2ccc(Cl)cc2)CC1 (stereo not given)	-3	-1	3	7
O=Cc1c(NCc2ccccc2F)c2ccccc2[nH]c1=O	0	-4	2	13
COC(=O)COc1coc(CN2CCN(c3cccc(Cl)c3)CC2)cc1=O	21*	7	5	6
Cc1ccc(S(=O)(=O)c2c(N)n(-c3ccccc3)c3nc4ccccc4nc23)cc1	-4	-3	1	-10
N#Cc1ccc(-c2nc3ccc(Br)cn3c2Cc2ccccc2)cc1	22*	-5	7	-5
C=CC[C@@H](CC(=O)N[C@H](CO)Cc1ccccc1)C(=O)N[C@H](COC(=O)[C@@H](CC=C)CC(=O)OC(C)(C)C)Cc1c[nH]c2ccccc12	26*	0	1	-11
CCOC(=O)N1CCN(S(=O)(=O)c2ccc(C(=O)Nc3nnc(CSC)o3)cc2)CC1	31*	0	0	1
Cc1nc2ccccc2c(=O)n1CCCN1CCOCC1	0	-1	-5	-7
CCN(CC)C(=S)NC(=O)c1cccnc1	2	2	2	4
COc1ccc(S(=O)(=O)N2CCCCCC2)cc1NC(C)C(=O)Nc1ccc(NC(C)=O)cc1 (stereo not given)	33*	2	-4	1
COc1ccc(OC)c(-n2nnnc2SCC(=O)NCc2ccc3c(c2)OCO3)c1	-4	-1	-4	4
SMILES	UHRF1 binding	LEDGF integ inh	MBD2 inh	TDP2 inh
[N-]=[N+]=CC(=O)CC(c1ccccc1)N1C(=O)c2ccccc2C1=O (stereo not given)	4	2	-3	14
N#Cc1c(-c2ccco2)ccn(Cc2cccc(F)c2)c1=O	23*	5	8	-9
O=C(Nc1nc(-c2ccccc2)cs1)c1ccc(=O)[nH]c1	4	4	0	-4
O=C(COC(=O)c1ccc([N+](=O)[O-])o1)Nc1nc2ccccc2s1	29*	1	-1	2
Cc1c(C(=O)OCC(C)C)[nH]c2c1C(=O)CC(c1ccco1)C2 (stereo not given)	4	5	6	-4
COc1ccc(Cl)cc1S(=O)(=O)NC(C)C(=O)NCc1ccc2c(c1)OCO2 (stereo not given)	-1	-1	-2	16
NC1=CC(=O)C(=O)c2ccccc21	-15	9	-20	15
Cn1cc(Cl)c(-c2n[nH]c(=S)n2-c2ccccc2)n1	2	-2	-2	2
Cc1ccc(S(=O)(=O)N2CCN(C(=O)CCC(=O)NCCc3ccc(S(N)(=O)=O)cc3)CC2)c(C)c1	44*	-1	8	3
CCC1=NN2C(=N)/C(=C\c3cccn3-c3ccc(C)cc3C)C(=O)N=C2S1	30*	1	1	2
